Compounds with a hit are over-represented: about 3.8% of the library has one in this group of screens.
Lipid droplet – hepatic lipid droplet formation modulation; hit rate 0.4% among 240,000; AML12 mouse hepatocytes, oleate lipid droplets, BODIPY imaging; inhibition, % at 6.5 µM; AID 1656;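 active = lipid droplet intensity inhibited by at least 50%, with more than 500 cells counted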
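Assay system: AML12 mouse liver cells | Compound dosing: One dose, 6.5 µM compound | Read-out basis: Droplet intensity reduction, % inhibition | Measured by: Fluorescence imaging, 20x objective, two fields per well | Schedule: Overnight treatment with compound plus oleate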
MrgX1 PAM – human MrgX1 positive allosteric modulation, primary screen; B-score at 10 µM; MrgX1-HEK293, Fluo-4 calcium flux, FDSS; hits give high values; hit rate 0.63% among 310,000; AID 588675; Q96LB2;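 active = plate-corrected calcium response at least 3 library SD above typical, normal starting fluorescence, not activating the receptor alone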;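 note: compound read alongside a low EC10 to EC30 dose of BAM8-22 agonist; peak minus trough fluorescence over baseline measured at the second addition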
Target sequence (Q96LB2 whole entry, looked up): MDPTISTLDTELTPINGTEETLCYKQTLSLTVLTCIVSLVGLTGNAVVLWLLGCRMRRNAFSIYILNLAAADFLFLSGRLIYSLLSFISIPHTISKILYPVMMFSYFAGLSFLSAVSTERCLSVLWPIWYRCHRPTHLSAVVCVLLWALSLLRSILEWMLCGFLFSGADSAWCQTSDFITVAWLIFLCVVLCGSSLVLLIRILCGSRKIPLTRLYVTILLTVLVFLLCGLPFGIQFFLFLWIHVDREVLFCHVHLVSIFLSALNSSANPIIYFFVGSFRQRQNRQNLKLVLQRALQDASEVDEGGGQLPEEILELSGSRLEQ
MrgX1 agonist – agonists of human MrgX1 receptor | AID 588627 | MrgX1-HEK293 cells, Fluo-4 calcium fluorescence, agonist mode; hits give high values | B-score at 10 µM | Q96LB2 | hit rate 0.44% among 310,000;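 active = calcium response B-score plate-corrected fluorescence ratio at least 3 library SD, with starting fluorescence B-score inside 5 SD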
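Test system: HEK293 cells stably expressing human MrgX1 receptor; Input: fifteen thousand cells per well; Dosing: compound delivered in addition one of three; Schedule: overnight seeding, then 1 h dark dye loading; Technique: Fluo-4 NW calcium fluorescence; Measure: B-scored fluorescence response ratio; Controls: positive and negative controls per plate.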
RGS4 block – inhibitors of human RGS4 | HEK293 M3R/RGS4 inducible, Fluo-4 calcium flux; hits give high values; triggered by carbachol at its EC20 | B-score at 10 µM | hit rate 0.45% among 310,000 | AID 463165;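 active = B-score, a plate-corrected calcium signal, over three deviations above library mean, with baseline fluorescence within five deviations of library mean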;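 note: RGS4 expression induced by doxycycline in cells with stable M3 receptor; B-score is computed from the integrated fluorescence ratio over baseline after carbachol; higher B-score means a larger calcium signal and so more RGS4 inhibition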
Target sequence (P49798 whole entry, looked up): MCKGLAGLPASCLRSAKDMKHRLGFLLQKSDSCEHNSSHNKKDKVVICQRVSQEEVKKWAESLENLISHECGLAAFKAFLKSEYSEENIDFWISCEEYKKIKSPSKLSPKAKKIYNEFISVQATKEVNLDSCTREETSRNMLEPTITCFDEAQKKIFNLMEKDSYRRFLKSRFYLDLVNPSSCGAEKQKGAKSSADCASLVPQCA
RGS4 pot – potentiators or activators of RGS4; HEK293 M3R/inducible RGS4, carbachol calcium flux Fluo4; hits give low values; B-score at 10 µM; hit rate 0.92% among 310,000; AID 463111;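 active = B-score of the integrated calcium signal more than 4 SD below the library mean, with starting fluorescence not abnormally high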;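 note: negative B-score means reduced calcium response which marks RGS4 activation or potentiation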
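Test system: HEK293 cells with stable M3R and inducible RGS4; also added: carbachol at ECmax as muscarinic agonist stimulus; schedule: dye loading 30 min 37 °C, buffer rest 30 min RT; technique: kinetic calcium fluorescence imaging with Fluo4-AM dye, 2 µM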
MrgX1 antag – blocks BAM8-22 activation of human MrgX1 receptor; Q96LB2; MRGX1-HEK293 calcium flux, Fluo-4, BAM8-22 antagonism; hits give low values; B-score at 10 µM; hit rate 1.3% among 310,000; AID 588676;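 active = calcium-response B-score plate-corrected more than 3 library SD below zero, starting fluorescence within 5 deviations, no agonist response on first addition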;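 note: peak minus trough fluorescence over baseline after final BAM8-22 challenge near maximal dose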
MrgX1 allo conf – reconfirmed allosteric activator of human MrgX1 receptor. shares compounds with MrgX1 PAM. MrgX1-HEK293, Fluo-4 calcium fluorescence, FDSS. activation (ratio percentage), % at 10 µM. hit rate 13% among 1,200;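 active = ratio at least 3 SD above the weak peptide control, stable starting fluorescence, no direct agonism earlier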;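 note: compound followed by low BAM8-22 agonist challenge near EC20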
MrgX1 ant reconf – human MrgX1 receptor antagonism, re-confirmation screen | hit rate 19% among 2,300 | AID 602420 | shares compounds with MrgX1 antag | MrgX1-HEK293, BAM8-22 calcium flux, Fluo-4; hits give low values | remaining BAM8-22 calcium response % of control (hits give low values), % at 10 µM;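 active = remaining agonist calcium response no higher than 100% minus 3 SD of agonist-only control wells, with starting fluorescence near control levels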;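 note: agonist BAM8-22 given at a near maximal EC90 to ECmax level; peak minus minimum fluorescence divided by baseline after agonist addition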
HEK293 Ca flux – MrgX1 antagonist counter-screen hit in parental HEK293 cells; Fluo-4 calcium fluorescence, FDSS; shares compounds with MrgX1 antag; hit rate 2% among 4,000; fluorescence ratio F(max-min)/F0 at 10 µM;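 active = duplicate-averaged calcium fluorescence ratio at least three times the standard deviation of buffer wells, a nonspecific response in parental cells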
HEK293 Ca counter – MrgX1 allosteric activator counter-screen hit in parental HEK293 cells. shares compounds with MrgX1 antag. AID 624114. parental HEK293 calcium flux, Fluo-4 fluorescence ratio; hits give high values. hit rate 0.4% among 4,000. fluorescence ratio F(max-min)/F0 at 10 µM;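 active = calcium fluorescence ratio, averaged over duplicates, at least 3 SD of the buffer-well ratio, meaning a nonspecific response in receptor-free cells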;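 note: untransfected parental HEK293 lacking MrgX1 used as counterscreen for MrgX1 allosteric activators; fluorescence change taken during the second addition on a kinetic imager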
HEK293 Ca cntr2 – activity in parental HEK293 cells lacking MrgX1 receptor; shares compounds with MrgX1 antag; Fluo-4 calcium fluorescence (FDSS); hits give high values; fluorescence ratio F(max-min)/F0 at 10 µM; hit rate 8.7% among 4,000; AID 624115;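 active = calcium fluorescence ratio at least three times the spread of buffer wells, meaning a non-specific response in parental cells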
Starred values were filed as active, the others as inactive; i = inactive; · = not tested or not shown.

SMILES | Lipid droplet | MrgX1 PAM | MrgX1 agonist | RGS4 block | RGS4 pot | MrgX1 antag | MrgX1 allo conf | HEK293 Ca flux | HEK293 Ca counter | HEK293 Ca cntr2 | others
CC(=O)N=Nc1[nH]c(N)c2ccccc12 | 5 | i | i | i | i | i | · | · | · | ·
CC(C)(C)S(=O)(=O)c1cnc(N2CCOCC2)nc1N | 0 | i | i | i | i | i | · | · | · | ·
C=C(C)COc1ccc(-c2[nH]ncc2-c2ccccc2)c(O)c1 | · | 16* | i | i | i | i | 14%* | i | i | i
COc1ccc(CCNc2nc(-c3ccncc3)cs2)cc1OC | -1 | 7.3* | i | i | i | -5.1* | i | i | i | i | MrgX1 ant reconf=78%*
CCC(=O)N(c1ccc(C(=O)O)cc1)c1nc(-c2ccc(OC)cc2)c(C)s1 | 28 | 6.5* | i | i | i | i | i | i | i | i
Cc1ccc(NC(=O)C(=O)NCCOc2ccc(Cl)cc2)c(C)c1 | -48 | 9.6* | i | i | i | i | i | i | i | i
CCCC(=O)Nc1nnc(S(=O)(=O)N(CC)c2ccc(OC)cc2)s1 | -1 | i | i | i | i | i | · | · | · | ·
O=C(CSc1nc2ccc([N+](=O)[O-])cc2[nH]1)NCCc1ccccc1 | · | i | i | i | i | i | · | · | · | ·
COC(=O)c1ccc(N/C=C\C(=O)c2ccc3c(c2)OCO3)cc1 | -4 | i | i | i | i | i | · | · | · | ·
CCOC(=O)/C(C#N)=C\c1ccc2c(c1)OCO2 | · | i | i | i | i | i | · | · | · | ·
Cc1sc2nc(-c3ccc(Br)cc3)oc(=O)c2c1C | -3 | 6.6* | i | i | i | i | i | i | i | i
Cn1cccc1-c1nc2ccc(NC(=O)c3ccccc3)cc2[nH]1 | 12 | 7.2* | i | i | i | i | 39%* | i | i | i
CC(C)Nc1nc(NC(C)(C)C)nc(Oc2ccc(=O)n(C)n2)n1 | -2 | 28* | i | i | i | i | i | i | i | i
COc1ccc(C)cc1NC(=O)C1CCN(S(=O)(=O)c2ccc3c(c2)NC(=O)CO3)CC1 | -13 | 7.6* | i | i | i | i | i | i | i | i
COc1c(Cl)cccc1-c1cn2ccc(C)cc2n1 | 7 | 15* | i | i | i | i | i | i | i | i
O=C(CC1SCCNC1=O)Nc1ccc(F)c(Cl)c1 (stereo not drawn) | -19 | 9.9* | i | i | i | i | i | i | i | i
COc1ccc(OC)c(C2CC(=O)Nc3c2c(=O)[nH]c2ncnn32)c1 (stereo not drawn) | -1 | i | i | i | i | i | · | · | · | ·
COc1ccc(C2=NOC(C)(c3nnc(Cc4ccccc4)o3)C2)cc1 (stereo not drawn) | · | i | i | i | i | i | · | · | · | ·
Cc1ccc(-c2cc(N)n(-c3ccc(C)cc3)n2)cc1 | · | 7.2* | i | i | i | i | i | i | i | i
CC(C)(C)c1nnc(NS(=O)(=O)c2cc(Cl)ccc2Cl)s1 | 4 | 12* | i | i | i | i | i | i | i | i
CCOC(=O)c1c(-c2cccs2)csc1NC(=O)C(C)(C)C | -2 | 12* | i | i | i | i | i | i | i | i
COc1cccc(CN(C(=O)c2ccc([N+](=O)[O-])cc2)C2CCS(=O)(=O)C2)c1 (stereo not drawn) | -7 | i | i | i | i | i | · | · | · | ·
CC(=O)c1c(-c2ccc(C)cc2)nc2c3ccccc3ccn12 | 5 | 6.8* | i | i | i | i | 16%* | i | i | i
O=C(CSc1nnnn1C1CCCC1)Nc1ccccc1N1CCOCC1 | -2 | 7.9* | i | i | i | i | i | i | i | i
N#CC(C(=O)NC1CC1)c1nc2ccccc2nc1N1CCN(C/C=C/c2ccccc2)CC1 (stereo not drawn) | 4 | 9.3* | i | i | i | i | i | i | i | i
SMILES | Lipid droplet | MrgX1 PAM | MrgX1 agonist | RGS4 block | RGS4 pot | MrgX1 antag | MrgX1 allo conf | HEK293 Ca flux | HEK293 Ca counter | HEK293 Ca cntr2 | others
CC(NC(=O)Nc1ccccc1O)(C(F)(F)F)C(F)(F)F | -25 | 9.8* | i | i | i | i | i | i | i | i
COc1ccc(/C=N\Nc2ccc([N+](=O)[O-])cc2[N+](=O)[O-])c(C(=O)O)c1OC | -6 | i | i | i | i | i | · | · | · | ·
O=c1[nH]cnc2c1ncn2[C@@H]1O[C@H](CO)[C@@H](O)[C@H]1O | 3 | i | i | i | i | i | · | · | · | ·
Clc1cc(CSc2ccccc2)nc(-c2ccccc2)n1 | 0 | i | i | i | i | i | · | · | · | ·
Cc1ccc(NCc2nc3ccccc3n2C)cc1C | -8 | i | i | i | i | i | · | · | · | ·
O=C(CN1CCCCC1)Nc1cc(Cl)ccc1Oc1ccccc1 | -31 | i | i | i | i | i | · | · | · | ·
Cc1cc(C(=O)CSc2nc3ccc(Cl)cc3[nH]2)c(C)n1Cc1ccco1 | · | i | i | i | i | i | · | · | · | ·
O=C(Nc1nc2n(n1)C(c1ccc(F)cc1)CC(c1ccccc1)N2)c1ccco1 (stereo not drawn) | 4 | i | i | i | i | i | · | · | · | ·
Cc1ccc(OCCn2cc(/C=N/NC(=O)c3ccncc3)c3ccccc32)cc1 | -11 | i | i | i | i | i | · | · | · | ·
CCNC(=S)N(CCc1c(C)[nH]c2ccc(C)cc12)Cc1cccs1 | -22 | i | i | i | i | i | · | · | · | ·
CCOc1ccccc1NC(=O)CCS(=O)(=O)c1cccc2nonc12 | 0 | 7.5* | i | · | · | i | i | i | i | i
Cc1nc2cc(F)ccc2n1C1CCN(C(=O)c2c(F)cccc2F)CC1 | 3 | i | i | i | i | i | · | · | · | ·
COc1ccc(Cn2c(O)c(C=Nc3ccccc3C(=O)O)c3ccccc3c2=O)cc1 | 33 | i | i | i | i | i | · | · | · | ·
O=C(O)C1C2CCC(O2)C1C(=O)Nc1ccc(F)c(Cl)c1 (stereo not drawn) | 11 | i | i | i | i | i | · | · | · | ·

Source: PubChem (several laboratories)
